Compounds with a hit are over-represented: about 4.7% of the library has one in this group of screens.
MT1-MMP act inh: MT1-MMP (human) activation inhibition; HT1080 RFP-PRO-GFP cells, GFP/RFP ratio fluorescence, overnight; percent of plate control window, DMSO zero; GFP/RFP ratio change, % at 20 µM; 0.061% of 360,000 active; AID 651647;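 active means GFP/RFP ratio change of at least 30% with cell ATP level not reduced by more than half and red fluorescence within 50% of control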
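Assay system – RFP-PRO-GFP reporter HT1080 cells · Compound dosing – single dose of 20 µM compound, 1% DMSO final · Incubation – overnight compound exposure at 37 °C · Measure – GFP/RFP fluorescence ratio · Benchmarks – DMSO wells and RFP-L50D-GFP cells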
SKN-1 inh: inhibitors of C. elegans SKN-1. C. elegans VP596 Pgst-4::GFP/RFP ratio, acrylamide-induced, 24 h. inhibition, % at 21.8 µM. AID 624304. 0.49% of 360,000 active;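 active means interference check ratio from 0.5 to 1.5 plus GFP to RFP signal ratio inhibition reaching or exceeding a fixed threshold, cut at about 30% in these data, passing the limit was not always enough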
ADAM17 inh: ADAM17 inhibition, QFRET primary screen; recombinant ADAM17, EDANS/DABCYL FRET peptide cleavage; inhibition, % at 6.95 µM; 0.83% of 370,000 active; AID 720648;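 active means inhibition above the mean of compounds lying between control limits plus 3 SD, set per campaign, cut at about 8.5% in these data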;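 further: 0% = DMSO-only wells as the low control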
Target sequence (P78536 215-824 limits assumed): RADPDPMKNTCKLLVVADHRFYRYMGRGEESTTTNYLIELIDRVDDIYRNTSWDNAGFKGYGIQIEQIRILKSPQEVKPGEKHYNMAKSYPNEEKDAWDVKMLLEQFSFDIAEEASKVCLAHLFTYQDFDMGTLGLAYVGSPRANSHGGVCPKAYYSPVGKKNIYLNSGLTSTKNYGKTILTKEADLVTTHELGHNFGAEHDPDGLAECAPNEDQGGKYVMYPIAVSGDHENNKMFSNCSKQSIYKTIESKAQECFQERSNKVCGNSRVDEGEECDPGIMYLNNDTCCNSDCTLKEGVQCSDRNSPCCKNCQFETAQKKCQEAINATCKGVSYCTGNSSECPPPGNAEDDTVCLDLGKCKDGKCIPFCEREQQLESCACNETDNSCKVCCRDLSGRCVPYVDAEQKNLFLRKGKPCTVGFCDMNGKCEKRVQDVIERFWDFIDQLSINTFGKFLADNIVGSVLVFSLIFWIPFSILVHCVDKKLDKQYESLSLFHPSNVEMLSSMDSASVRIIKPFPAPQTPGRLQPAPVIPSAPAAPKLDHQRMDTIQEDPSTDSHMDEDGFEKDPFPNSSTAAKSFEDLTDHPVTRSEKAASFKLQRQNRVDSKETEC
NR3A LBD binder: modulates the human NR3A ligand-binding domain. NR3A LBD differential scanning fluorimetry, Tm shift; 0% = protein alone, 100% = glycine-bound protein. Tm shift relative to glycine control, % at 25 µM. 2.5% of 340,000 active. AID 1259313;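 active means melting temperature shift of at least 10% of the positive control shift, at one fixed dose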
MPTP block: permeability transition pore inhibition. 1.4% of 360,000 active. isolated mouse mitochondria, Ca2+ swelling absorbance, 30 min. inhibition, % at 10 µM. AID 602449;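 active means inhibition of 50% or more, scaled per plate between neutral and stimulator controls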;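 further: 0% = DMSO wells given calcium and 100% = 1 mM EGTA wells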
ADAM10 inh: ADAM10 inhibition, QFRET primary screen | inhibition, % at 7 µM | recombinant ADAM10, EDANS/DABCYL FRET peptide cleavage, 3 h | 0.62% of 370,000 active | O14672;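 active means inhibition above a per-campaign cutoff equal to the mean of compounds falling between control-based bounds plus 3 SD, cut at about 20% in these data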;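 further: 0% = DMSO wells while the 100% control is not disclosed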
An asterisk follows results filed as active; · = not tested or not shown.

SMILES	MT1-MMP act inh	SKN-1 inh	ADAM17 inh	NR3A LBD binder	MPTP block	ADAM10 inh
Cc1ccc(S(=O)(=O)NC(=O)c2cccc(Br)c2)cc1	-1.8	14.4	-3.0	-0.3	-1.2	-0.5
Cc1ccc(S(=O)(=O)NC2c3cccc4cccc(c34)C2Sc2n[nH]c(N)n2)cc1 (centres undefined)	-2.5	9.4	3.5	1.3	-0.3	-1.1
CCCCc1ccc(NC(=S)NCCO)cc1	2.5	-3.7	-2.1	-1.8	2.1	2.4
CN(Cc1c(C(=O)N(C)Cc2ccccc2)nc2ccccn12)CC1Cc2ccccc2O1 (centres undefined)	1.3	-4.1	-4.8	-2.1	3.8	3.1
CCC(CC)C(=O)Nc1cc(C(=O)NCCc2ccccc2)ccc1Cl	4.2	-6.2	-1.8	0.1	0.1	1.6
Cc1ncc2c(n1)-c1cc(F)ccc1SC2	1.9	2.2	-1.4	-2.0	1.2	-4.3
Cc1ccc(C)c(NC(=O)c2cc(-c3cc(C)ccc3O)n[nH]2)c1	11.5	2.3	-0.2	15.0*	-0.1	4.3
Cc1ccc(S(=O)(=O)n2ccc3c(OCCOCCSCC(NC(=O)OC(C)(C)C)C(=O)O)cccc32)cc1 (centres undefined)	3.5	-2.6	-2.2	-5.5	1.2	9.2
COc1ccc(/C=N/Nc2nc(N)cc(Cl)n2)cc1OC	-0.9	6.5	0.1	12.0*	-0.1	-5.2
C=CCN1CCOc2ccc(C)cc2S1(=O)=O	0.9	5.1	-3.5	10.1*	-0.9	14.5
NCCOc1ccccc1OCCN	-1.3	0.3	-5.9	0.8	0.9	-3.2
CCOc1ccc(NC(=O)CNc2ccc(C)cc2Cl)cc1	3.5	17.0	3.0	34.0*	11.2	7.9
CC1=NC(C)(C)Cc2c(C)cccc21	4.6	7.9	-5.8	-0.2	-2.0	-7.0
Nc1nonc1-n1nnc(C(=O)N/N=C/c2ccccc2)c1CSc1ccc(Cl)cc1	2.9	-2.8	2.0	29.7*	9.3	4.9
Cn1ncc(S(=O)(=O)Cc2ccccc2)c(Cl)c1=O	-3.8	5.8	-7.9	0.8	14.2	-6.2
Fc1ccc(-c2csc3ncnc(N4CCc5ccccc5C4)c23)cc1	-9.1	2.5	3.8	10.7*	3.5	2.2
Cc1ccc(-c2nn(CCC(=O)NC(C)C)c(=O)c3ccccc23)cc1	4.4	3.7	-2.1	-3.6	-0.4	-1.7
Cc1[nH]c2ccccc2c1C(=O)COC(=O)c1cccc(S(=O)(=O)N2CCCCC2)c1	-7.0	-2.2	-0.8	20.7*	0.6	-0.8
CC(C)C(OC(=O)c1nsc(Cl)c1Cl)C(=O)NCc1ccc2c(c1)OCO2 (centres undefined)	-4.0	-1.8	1.3	5.6	-0.8	-0.8
CC(C#N)(Nc1ccc(Cl)cc1)c1cccnc1 (centres undefined)	5.5	-9.1	-2.7	16.4*	-12.4	-6.5
CCCc1c(C(=O)N/N=C/c2ccc(OCc3ccc(F)cc3)cc2)nnn1-c1nonc1N	-0.7	12.2	0.6	·	0.1	-13.1
CCOc1ccc(-c2c(C(=O)N/N=C/c3ccc(OC(C)C)cc3)nnn2-c2nonc2N)cc1	-2.2	4.3	3.9	11.0*	0.0	4.6
CC1Cc2ccccc2N1C(=O)c1ccc(N2CCCCC2)c([N+](=O)[O-])c1 (centres undefined)	10.9	1.4	2.4	3.0	2.3	6.0
CCn1cnc2c(Nc3cc(F)cc(F)c3)nc(C#N)nc21	11.8	-1.6	-1.5	3.3	0.4	-3.5
Cc1nn(-c2ccccc2)c(/N=C/c2ccccc2O)c1-c1ccccc1	6.7	9.6	-0.6	14.4*	6.0	3.2
SMILES	MT1-MMP act inh	SKN-1 inh	ADAM17 inh	NR3A LBD binder	MPTP block	ADAM10 inh
Cc1cc(-n2c(SCC(=O)Nc3ccc(F)c(F)c3)nc3n[nH]c(C)c3c2=N)ccc1Cl	4.5	2.9	-2.3	25.5*	1.1	-7.6
Cc1cc(S(=O)(=O)N(Cc2ccc3c(c2)OCO3)CC2CCCO2)ccc1-n1cnnn1 (centres undefined)	-1.8	21.0	-4.5	21.2*	0.1	4.2
COc1ccc(C(=O)Nc2ccc(NC(C)=O)cc2)cc1S(=O)(=O)N(C)Cc1ccccc1	1.7	1.9	-3.5	1.7	-1.1	-5.7
CCOC(=O)[C@]12CCC=C1N(Cc1ccccc1)C(=O)[C@H](CC(=O)NCc1cccc3ccccc13)C2	0.2	4.0	-2.3	·	-0.4	0.2
CC1=NN(Cc2ccccc2)C(=O)/C1=C\c1ccc(N(C)C)cc1	6.1	34.0*	5.3	-0.9	3.7	14.2
COc1ccc(OC)c(NC(=O)c2nnn(Cc3ccccc3C)c2N)c1	1.0	13.2	7.0	-10.1	5.8	27.0*
Cc1cc(C)n2c(SCc3c(C)noc3C)nnc2n1	3.1	32.8*	-0.6	2.6	-2.3	5.5
Cc1cc2cc(CNC(=S)Nc3ccc(OC(F)(F)F)cc3)ccc2[nH]1	15.0	29.9	-0.2	12.4*	3.1	-4.1
Cn1c2ccccc2c2n[nH]c(=S)nc21	0.8	24.9	-2.7	0.4	1.6	-7.8
CCN(c1ccccc1)S(=O)(=O)c1cc(C(=O)Nc2ccccc2Cl)ccc1F	4.1	9.1	3.9	-8.9	1.9	5.6
COc1ccc(Cl)cc1NC(=O)c1cc(-c2ccc(C)cc2O)n[nH]1	5.5	9.5	-5.4	12.2*	4.8	-6.8
O=C(Nc1ccc(Cl)cc1Cl)NC1CCCC1	0.7	5.3	-1.4	0.5	1.6	1.9
O=C(N/C=C/c1ccccc1)Nc1ccc(Cl)cc1	2.1	-0.5	-1.3	11.2*	-1.5	3.7
CC(C)C[C@H]1CN([C@@H](Cc2ccc(O)cc2)CN2CCC[C@@H]2CN2C(=S)NC[C@@H]2Cc2ccccc2)C(=S)N1CC1CCCCCC1	-5.4	1.8	-4.7	·	0.2	-2.5
CC(C)C[C@H]1CNC(=S)N1CC1CCCN1C[C@H](Cc1ccccc1)N1C[C@H](Cc2ccc(O)cc2)N(CC2CCCCCC2)C1=S (some centres undefined)	-16.6	-18.9	-1.1	29.2*	-1.0	2.2
Cc1ccc(C(=O)OCC(=O)c2c[nH]c3ccccc23)cc1S(=O)(=O)N1CCCCC1	-16.5	14.5	-0.1	25.3*	2.8	-6.0
COc1ccc(/C=N/Nc2nonc2N)cc1OC	-0.8	-30.8	-0.6	-8.4	1.1	4.3
Cc1noc(C)c1S(=O)(=O)N1CCCC(C(=O)NCCc2ccc(Cl)cc2)C1 (centres undefined)	-2.2	46.6*	-0.2	-2.7	-0.3	-3.8
COc1cc(/C=N/N(CCO)C2=NS(=O)(=O)c3ccccc32)cc(OC)c1OC	-1.6	35.3*	0.8	1.5	0.3	-2.3
COc1ccc(/C=C/C(=O)Nn2cnnc2)cc1	4.1	6.6	-1.3	1.7	-0.4	-5.8
COc1ccc(C=CC(=O)c2ccc(OC)c(OC)c2O)cc1OC	6.1	1.6	4.5	2.2	-0.7	-2.7

Screens as filed in PubChem BioAssay.
